According to article PMC5773961 (British Journal of Pharmacology, 2017):
Values after ≈ are worked out from the molar mass of the structure shown. Where two headings read alike, the source gives them in different places.

Columns and labels:
[1] = system: benzodiazepine (BZD) receptor; details: ref Czernik et al., 1982; cited from earlier work
[2] = system: αxβ3γ2 (x = 1–5) GABAA receptors; type: cell-based, rat
Method in brief: (§1)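 Rat α and β3/γ2 subunit mRNA (2.5 ng total) injected into defolliculated stage 5–6 X. laevis oocytes. Ratio α:β3:γ2 was 1:1:5 for α1, α2, α3 and α5, and 3:1:5 for α4. Oocytes held ≥36 h at 18°C in NDE. TEVC was run at −60 mV at room temperature under 6 mL·min−1 NDE perfusion. Per-oocyte GABA EC3–5 co-applied with test compound in 0.1% DMSO final. ≥3 oocytes from two batches.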

α6β3γ2 GABAA receptors = α6β3γ2 GABAA receptors (Rattus norvegicus, UniProt P30191+P63079); type: cell-based; details: for modulation of GABA EC3–5 currents in screening of compounds 5–9, in words: 10 μM compound, comparable to compound 3
Chain of α6β3γ2 GABAA receptors (P30191 20-453): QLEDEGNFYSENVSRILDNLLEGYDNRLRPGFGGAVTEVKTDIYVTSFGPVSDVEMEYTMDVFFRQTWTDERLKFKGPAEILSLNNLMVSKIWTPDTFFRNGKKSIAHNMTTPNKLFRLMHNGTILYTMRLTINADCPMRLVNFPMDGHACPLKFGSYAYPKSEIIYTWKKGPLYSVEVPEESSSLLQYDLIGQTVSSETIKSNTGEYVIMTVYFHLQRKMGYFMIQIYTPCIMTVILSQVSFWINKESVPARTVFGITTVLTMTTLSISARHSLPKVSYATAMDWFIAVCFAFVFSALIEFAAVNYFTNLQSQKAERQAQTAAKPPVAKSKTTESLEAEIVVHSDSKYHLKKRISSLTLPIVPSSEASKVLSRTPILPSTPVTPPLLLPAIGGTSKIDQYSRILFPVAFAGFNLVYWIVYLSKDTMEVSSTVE
Chain of α6β3γ2 GABAA receptors (P63079 26-473): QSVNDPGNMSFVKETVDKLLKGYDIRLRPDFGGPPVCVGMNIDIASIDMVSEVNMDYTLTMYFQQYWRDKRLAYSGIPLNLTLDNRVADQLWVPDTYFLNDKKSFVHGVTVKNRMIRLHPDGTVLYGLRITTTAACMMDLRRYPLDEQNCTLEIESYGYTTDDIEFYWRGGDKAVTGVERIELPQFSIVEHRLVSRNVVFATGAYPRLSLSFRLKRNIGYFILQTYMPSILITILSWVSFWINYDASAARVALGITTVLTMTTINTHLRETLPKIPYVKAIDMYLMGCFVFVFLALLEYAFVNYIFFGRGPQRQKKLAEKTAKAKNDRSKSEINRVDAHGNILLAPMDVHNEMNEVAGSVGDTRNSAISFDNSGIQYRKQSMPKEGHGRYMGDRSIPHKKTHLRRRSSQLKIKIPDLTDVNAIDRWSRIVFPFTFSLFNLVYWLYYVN
Chain of α6β3γ2 GABAA receptors (P18508 39-466 partner): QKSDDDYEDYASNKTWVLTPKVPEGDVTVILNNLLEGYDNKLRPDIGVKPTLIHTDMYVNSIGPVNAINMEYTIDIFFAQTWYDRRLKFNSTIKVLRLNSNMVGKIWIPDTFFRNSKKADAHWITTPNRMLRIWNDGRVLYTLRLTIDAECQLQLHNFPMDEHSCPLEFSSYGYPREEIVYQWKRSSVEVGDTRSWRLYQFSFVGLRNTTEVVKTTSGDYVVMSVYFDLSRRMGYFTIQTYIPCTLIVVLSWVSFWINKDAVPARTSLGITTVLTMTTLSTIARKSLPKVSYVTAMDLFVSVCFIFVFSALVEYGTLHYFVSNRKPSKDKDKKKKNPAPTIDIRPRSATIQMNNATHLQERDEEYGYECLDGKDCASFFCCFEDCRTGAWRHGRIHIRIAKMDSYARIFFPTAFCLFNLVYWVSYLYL
Method in brief: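 Oocytes (X. laevis, stage 5–6, defolliculated) received 2.5 ng of rat α6:β3:γ2 mRNA at 3:1:5, or γ2‐β3‐α6 triple plus β3‐α6 double concatemer cRNA at 1:1. Incubated ≥36 h at 18°C. TEVC at −60 mV, room temperature. Per-oocyte GABA EC3–5 co-applied with test compound(s) at various concentrations, 0.1% DMSO final. Hill fit for EC50. ≥3 oocytes from two batches.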

α1β3γ2 GABAA receptors = α1β3γ2 GABAA receptors (Rattus norvegicus, UniProt P62813+P63079); type: cell-based; details: for % modulation of GABA EC3–5 currents: 10 μM compound, control (GABA) = EC3–5
Chain of α1β3γ2 GABAA receptors (P62813 28-455): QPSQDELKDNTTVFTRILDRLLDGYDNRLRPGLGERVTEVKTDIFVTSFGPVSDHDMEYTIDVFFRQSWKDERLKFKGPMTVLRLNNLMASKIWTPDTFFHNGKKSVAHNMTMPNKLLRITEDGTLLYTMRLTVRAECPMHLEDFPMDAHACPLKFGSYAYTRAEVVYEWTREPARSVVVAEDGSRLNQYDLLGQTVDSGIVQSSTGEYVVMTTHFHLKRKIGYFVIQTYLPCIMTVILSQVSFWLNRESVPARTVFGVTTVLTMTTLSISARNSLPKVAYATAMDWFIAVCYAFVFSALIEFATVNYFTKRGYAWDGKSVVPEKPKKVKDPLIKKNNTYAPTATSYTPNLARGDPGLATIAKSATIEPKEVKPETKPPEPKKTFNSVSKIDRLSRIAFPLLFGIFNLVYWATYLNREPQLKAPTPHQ
Chain of α1β3γ2 GABAA receptors (P63079 26-473): as the sequence (P63079 26-473) above
Chain of α1β3γ2 GABAA receptors (P18508 39-466 partner): as the sequence (P18508 39-466 partner) above
Method in brief: as §1

[3] = Solubility limit in the assay buffer; type: physicochemical; details: aqueous buffer
[4] = system: αxβ3γ2 (x = 1–6) GABAA receptors; type: cell-based, rat
α5β3γ2 GABAA receptors = α5β3γ2 GABAA receptors (Rattus norvegicus, UniProt P19969+P63079); type: cell-based
Chain of α5β3γ2 GABAA receptors (P19969 32-464 limits assumed): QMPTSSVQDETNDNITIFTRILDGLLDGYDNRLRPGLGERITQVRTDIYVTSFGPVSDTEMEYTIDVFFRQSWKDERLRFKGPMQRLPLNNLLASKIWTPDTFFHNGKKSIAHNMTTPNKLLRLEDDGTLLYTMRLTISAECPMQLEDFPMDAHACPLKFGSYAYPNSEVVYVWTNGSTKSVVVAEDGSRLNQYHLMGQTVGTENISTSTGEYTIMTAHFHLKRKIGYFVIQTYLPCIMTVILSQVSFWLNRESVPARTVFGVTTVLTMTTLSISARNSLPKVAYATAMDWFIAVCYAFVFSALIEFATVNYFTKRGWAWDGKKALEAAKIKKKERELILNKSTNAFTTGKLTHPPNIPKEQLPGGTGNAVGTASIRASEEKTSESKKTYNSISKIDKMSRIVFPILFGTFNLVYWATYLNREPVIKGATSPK
Chain of α5β3γ2 GABAA receptors (P63079 26-473): as the sequence (P63079 26-473) above
Chain of α5β3γ2 GABAA receptors (P18508 39-466 partner): as the sequence (P18508 39-466 partner) above
Method in brief: as §1

α1β3 receptors = α1β3 receptors (Rattus norvegicus, UniProt P62813+P63079); assay: Two-electrode voltage clamp, α1β3 versus α1β3γ2 receptors; type: cell-based; details: independence from γ2 subunit
Chain of α1β3 receptors (P62813 28-455): as the sequence (P62813 28-455) above
Chain of α1β3 receptors (P63079 26-473): as the sequence (P63079 26-473) above
Method in brief: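 Two-electrode voltage clamp of rat subunit mRNA-injected X. laevis oocytes, ≥36 h at 18°C in NDE (pH 7.5) before recording. Held at −60 mV at room temperature under continuous NDE flow. GABA titrated per oocyte to EC3–5 and co-applied with test compound, 0.1% DMSO final.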

[5] = system: αxβ3γ2 (x = 1–5) GABAA receptors; details: non‐α6, αxβ3γ2 receptors; 10 μM; ref Varagic et al., 2013a; cited from earlier work
α6+/γ2− BZ site = α6+/γ2− BZ site (Rattus norvegicus, UniProt P18508+P30191); assay: Saturation binding of [3H]Ro15-4513 to rat cerebellar membranes; details: presence of diazepam, rat cerebellum, n=3
Chain of α6+/γ2− BZ site (P30191 20-453): as the sequence (P30191 20-453) above
Chain of α6+/γ2− BZ site (P18508 39-466): as the sequence (P18508 39-466 partner) above

[6] = α6β3γ2, 1 μM compound, control (GABA) = EC3–5

**Q.** For O=C1C2C=Nc3ccccc3C2=NN1c1ccccc1 (stereo not shown) [CGS8216], which “concentrations displacing [3H]‐flunitrazepam and [3H]‐diazepam binding” value [1] is on record?
**A.** The value was “subnanomolar”.

**Q.** Which results are given for COc1cccc(-n2nc3c4cc(Cl)ccc4[nH]cc-3c2=O)c1 [Compound 3, 8‐chloro‐2‐(3‐methoxyphenyl)‐2H,3H,5H‐pyrazolo[4,3‐c]quinolin‐3‐one]?
**A.** modulatory activity [2]: completely abolished; EC50 (α6β3γ2 GABAA receptors): 3100 nM; % modulation of GABA EC3–5 currents (α6β3γ2 GABAA receptors; α6β3γ2, 10 μM compound concentration, control GABA EC3–5 = 100%): around 300%; type of modulation (α1β3γ2 GABAA receptors): null (silent) modulator; effect on positive GABA current modulation by compound 2 (1 μM) (α1β3γ2 GABAA receptors; co-application of 10 and 30 μM): reduced the modulatory effect of compound 2

**Q.** For COc1ccccc1-n1nc2c3cc(Cl)ccc3[nH]cc-2c1=O [Compound 4, 8‐chloro‐2‐(2‐methoxyphenyl)‐2H,3H,5H‐pyrazolo[4,3‐c]quinolin‐3‐one], which solubility [3] is on record?
**A.** The solubility was 30 µM (≈ 9.77 µg/mL).

**Q.** And the “positive allosteric modulation (PAM) activity” value [4]?
**A.** The value was “abolished any positive allosteric modulation (PAM) activity”.

**Q.** What about the “effect on modulation elicited by compound 3 (3 μM)” value (α6β3γ2 GABAA receptors; α6β3γ2, co-application up to 30 μM) of the same compound?
**A.** Its value is “unable to abolish the modulatory effect”.

**Q.** What about the modulatory activity (α5β3γ2 GABAA receptors) of the same compound?
**A.** Its modulatory activity is “weak negative modulatory activity”.

**Q.** With Cc1cccc(-n2nc3c4cc(Cl)ccc4[nH]cc-3c2=O)c1 [Compound 5, 8‐chloro‐2‐(3‐methylphenyl)‐2H,3H,5H‐pyrazolo‐[4,3‐c]quinolin‐3‐one] as the compound, how does the “modulatory effects in α1β3γ2 and α1β3” value (α1β3 receptors) read?
**A.** The value was “overlapping”.

**Q.** What about the “% modulation of GABA EC3–5 currents” value (α6β3γ2 GABAA receptors; [6]) of the same compound?
**A.** Its value is “more than 150%”.

**Q.** What about the “modulation of GABA EC3–5 currents in screening of compounds 5–9, in words” value (“modulation of GABA EC3–5 currents … in words” for short) (α6β3γ2 GABAA receptors; α6β3γ2) of the same compound?
**A.** The value was “strongest modulation”.

**Q.** And the “% modulation of GABA EC3–5 currents” value (α1β3γ2 GABAA receptors)?
**A.** The value was 210.7 ± 17%.

**Q.** Which “modulation of GABA EC3–5 currents … in words” value (α6β3γ2 GABAA receptors; α6β3γ2) does the source give for Nc1cccc(-n2nc3c4cc(Cl)ccc4[nH]cc-3c2=O)c1 [Compound 8, 2‐(3‐aminophenyl)‐8‐chloro‐2H,3H,5H‐pyrazolo[4,3‐c]quinolin‐3‐one] here?
**A.** The value was “strongest modulation”.

**Q.** For O=C(O)c1cccc(-n2nc3c4cc(Cl)ccc4[nH]cc-3c2=O)c1 [Compound 9, 3‐(8‐chloro‐3‐oxo‐2H,3H,5H‐pyrazolo[4,3‐c]quinolin‐2‐yl)benzoic acid], which “modulatory effects in α1β3γ2 and α1β3” value (α1β3 receptors) is on record?
**A.** The value was “overlapping”.

**Q.** And the “% modulation of GABA EC3–5 currents” value (α6β3γ2 GABAA receptors; [6])?
**A.** The value was “more than 150%”.

**Q.** And the “modulation of GABA EC3–5 currents … in words” value (α6β3γ2 GABAA receptors; α6β3γ2)?
**A.** Its value is “strongest modulation”.

**Q.** What about the type of modulation (α1β3γ2 GABAA receptors) of the same compound?
**A.** Its type of modulation is “negative allosteric modulation”.

**Q.** What about the “% modulation of GABA EC3–5 currents” value (α1β3γ2 GABAA receptors) of the same compound?
**A.** Its value is 17.9 ± 7.4%.

**Q.** For COc1ccc(-n2nc3c4ccc(OC)cc4[nH]cc-3c2=O)cc1 [PZ‐II‐029], which “residual modulatory activity, % of control GABA currents” value [5] is on record?
**A.** The value was “roughly 200%”.

**Q.** For CCOC(=O)c1ncn2c1CN(C)C(=O)c1cc(N=[N+]=[N-])ccc1-2 [[3H]Ro15-4513], which Kd (α6+/γ2− BZ site) is on record?
**A.** Its Kd is 1.4 ± 0.1 nM.
